Experimental data: paper PMC10754386 (Acta physiologica (Oxford, England), 2022)

Tests used:
GSK-3β = assay: Immunoblotting of GSK-3β in liver; format: in vivo, mouse; conditions: liver of fasted NCD-WT and DIO-WT mice; immunoblot; n = 4; Figure 9A,B
PI3-kinase = assay: PI-3-kinase activity in anti-p85 immunoprecipitates of hepatocytes; format: cell-based, mouse; conditions: CST 100 nM for 1 hour, insulin 10 nM for 10 minutes, Figure 6E
Method in brief: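 Mouse hepatocytes were left untreated or exposed to CST (100 nM, 1 hr) or insulin (10 nM, 10 min), then lysed. Anti-p85 immunoprecipitates were washed and assayed with phosphatidylinositol substrate and γ-32P-ATP. Labelled lipids were extracted, mixed with reference lipids and separated by TLC (CHCl3–MeOH–H2O–NH4OH (25%), 45:35:8.5:1.5). PI3P was detected by autoradiography.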

IR, IRS-1, mTOR, AKT = assay: Immunoblotting of phosphorylation signals in primary hepatocytes; format: cell-based, mouse; conditions: cultured hepatocytes; immunoblot; n = 3; Figure 6A–D
CST-KO mice = assay: Liver glycogen content in NCD-CST-KO mice; format: in vivo, mouse; conditions: fed state, insulin 30 min, Figure 4B
mice = assay: Plasma counterregulatory hormones; format: in vivo, mouse; conditions: NCD-WT mice; acute insulin for 30 minutes; n = 7; Figure 2B,C
NCD-WT mice = assay: Liver glycogen content in NCD-WT mice; format: in vivo, mouse

insulin
effect on GSK-3β Ser9 phosphorylation (GSK-3β): increased GSK-3β Ser9 phosphorylation
effect on PI3-kinase activity (PI3P formation) (PI3-kinase): stimulated PI3-kinase activity
effect on tyrosine phosphorylation of IR and IRS-1 (IR, IRS-1, mTOR, AKT): stimulated tyrosine phosphorylation
effect on hepatic glycogen content (CST-KO mice): failed to increase
effect on plasma noradrenaline and adrenaline levels (mice): raised plasma noradrenaline and adrenaline levels only in the fasted state
effect on liver glycogen level (NCD-WT mice; fasted NCD-WT mice, insulin 30 minutes, CST 2 μg/g body weight acute (1 hour) and chronic (10–15 days), Figure 1A,C,D): restored glycogen level
fold increase in hepatic glycogen content (NCD-WT mice; fasted lean mice, CST or insulin alone): > fivefold
